A selection: hits, their analogues and other compounds. The true share with any hit is near 2.6%.
Rad51 HR inh = Rad51 (human) homologous recombination inhibition; AID 1385; 200,000 tested, 0.085% active; inhibition, % at 10 µM; Q06609; hRad51 DNA strand exchange, fluorescence dequenching;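 active = inhibition above 40% at the single screening dose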
Target sequence (Q06609 whole entry, looked up): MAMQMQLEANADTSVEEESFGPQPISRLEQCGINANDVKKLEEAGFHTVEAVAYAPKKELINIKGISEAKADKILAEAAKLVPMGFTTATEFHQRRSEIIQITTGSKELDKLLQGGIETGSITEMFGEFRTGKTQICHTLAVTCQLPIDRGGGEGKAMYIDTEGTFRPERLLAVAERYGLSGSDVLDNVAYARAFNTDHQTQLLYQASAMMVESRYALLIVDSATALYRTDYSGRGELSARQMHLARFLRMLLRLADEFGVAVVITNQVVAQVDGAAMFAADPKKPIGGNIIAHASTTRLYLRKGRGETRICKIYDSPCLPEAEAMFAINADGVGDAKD
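System: human Rad51 nucleoprotein filaments preassembled on unlabelled ssDNA. Reagent: labelled 47-mer dsDNA for strand exchange. Schedule: 30-min compound preincubation and 15-min exchange, both room temperature. Measured by: FRET fluorescence dequenching, excitation 485 nm, emission 520 nm. Read-out: Fluorescence-based percent inhibition, control- and blank-normalised. Benchmarks: plate controls and plate blanks.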
CHT allo act = allosteric activators of human choline transporter CHT; B-score at 10 µM; CHT-expressing cells, membrane potential dye, choline EC20; stronger effect = higher value; LV-AA mutant CHT in HEK293 cells; Q9GZV3; 310,000 tested, 0.49% active;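 active = initial fluorescence not abnormally high and integrated response B-score, plate-corrected, over 3 SD above library mean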
Cl transport mod = modulates chloride dependent transport by human KCC2; B-score of Tl+ flux slope (higher = more flux/activation; lower = inhibition) at 10 µM; 190,000 tested, 2.2% active; KCC2 cells, thallium flux FluoZin-2 fluorescence; AID 1456; Q9H2X9;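 active = thallium flux slope and its plate-corrected score both differing from the plate sample mean at a set confidence after two filtering rounds, in either direction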;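 also: slope of fluorescence scaled to starting intensity during 10 to 20 s after thallium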
CHT block = inhibitors of human choline transporter CHT; AID 488975; Q9GZV3; B-score at 10 µM; 310,000 tested, 0.86% active; CHT-expressing cells, membrane potential dye, choline response; stronger effect = lower value;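 active = B-score over 3 SD under the library average, and starting fluorescence ratio not unusually high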;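 also: choline stimulus applied at its EC90 after an EC20 pre-addition; B-score computed on integrated fluorescence ratio after choline addition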
KCC2 secondary = KCC2 (human) modulation, secondary assay. shares compounds with Cl transport mod. HEK293-KCC2, thallium flux, FluoZin2 fluorescence; stronger effect = higher value. normalised thallium flux (F/F0 slope) at 10 µM. 3,700 tested, 15% active;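 active = thallium flux slope above the same plate's solvent-only control mean plus 3 SD; inconclusive = the two replicate wells disagree; inactive = no significant difference from solvent-only control wells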
KCC2 bumet counter = bumetanide-insensitive thallium flux in KCC2 cells with ouabain, counter-screen | HEK293-KCC2 + bumetanide/ouabain, thallium flux FluoZin2; stronger effect = higher value | normalized thallium flux at 10 µM | 3,700 tested, 49% active | shares compounds with Cl transport mod;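 active = thallium entry rate above the same plate's blocked-transporter control wells by more than 3 SD; inconclusive = the two repeat wells disagree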;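 also: raw slope of fluorescence over initial fluorescence between 10 and 20 s after thallium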
KCC2 sec2 = KCC2 (human) modulation, second secondary assay | HEK293-KCC2, thallium flux FluoZin2 fluorescence; actives lie on both sides; F/F0 rise rate, 10–20 s post-thallium | 3,700 tested, 23% active | shares compounds with Cl transport mod | normalized thallium flux at 10 µM | AID 1715;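 active = thallium flux slope more than 3 SD above or below the plate's solvent-only control mean, mostly below; inconclusive = the two repeat wells disagreed; inactive = no significant shift from solvent-only controls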
HEK293 Tl flux = counter-screen for KCC2 modulators: effect in parental HEK293 cells; thallium flux rate (normalised fluorescence) at 10 µM; thallium flux FluoZin2, ouabain; baseline-ratio fluorescence slope, 10–20 s after thallium; shares compounds with Cl transport mod; AID 1716; 3,700 tested, 46% active;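 active = thallium flux rate significantly above the same plate's solvent-only control wells, beyond their mean plus 3 SD; inconclusive = the two replicate wells gave conflicting results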
KCC2 retest ouab = confirmation of human KCC2 modulators with ouabain; AID 1717; HEK293-KCC2, thallium flux FluoZin2 fluorescence; bidirectional: low = inhibitor, high = activator; 3,700 tested, 48% active; raw Tl+ flux slope (below DMSO = inhibition, above = activation) at 10 µM; shares compounds with Cl transport mod;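 active = thallium flux slope beyond 3 SD from same-plate DMSO control mean in most replicates, usually higher, sometimes lower; inconclusive = repeat tests gave conflicting results; inactive = no significant difference from controls in most replicates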;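 also: slope of initial-normalized fluorescence between seconds 10 and 20 after thallium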
HEK293 Tl flux2 = parental HEK flux effect, counter-screen 2 | shares compounds with Cl transport mod | 3,700 tested, 33% active | AID 1718 | thallium flux slope at 10 µM | HEK293 parental, thallium flux FluoZin-2 fluorescence slope;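 active = thallium flux slope above the same plate's solvent-control mean plus 3 SD in both duplicate wells; inconclusive = duplicate wells that disagreed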;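 also: run without ouabain in cells lacking the KCC2 cotransporter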
Each line names hits and unclear results; the compound was inactive in the other large screens (follow-up assays come after a bar, where shown).

COCCCNCC(=O)Nc1ccc(OC(F)(F)F)cc1	Cl transport mod 3.6 (no result: Rad51 HR inh) | KCC2 secondary inactive | KCC2 bumet counter inactive | KCC2 sec2 inactive | HEK293 Tl flux inactive | KCC2 retest ouab inactive | HEK293 Tl flux2 inactive
Cc1ccc(C)c2sc(NC(=O)c3nc4ccccc4s3)nc12	Cl transport mod 60 (no result: Rad51 HR inh) | KCC2 secondary 0.014 | KCC2 bumet counter 0.033 | KCC2 sec2 inactive | HEK293 Tl flux 0.059 | KCC2 retest ouab 0.036 | HEK293 Tl flux2 0.015
NC(=O)c1ccc(Cn2c(C(=O)c3cc(Cl)c(N)c(Cl)c3)c3ccccc3[n+]2[O-])cc1	none (no result: Rad51 HR inh, Cl transport mod)
S=C(Nc1ccccc1)Nc1ccccc1-n1cccc1	Cl transport mod 8.5 (no result: CHT allo act, CHT block) | KCC2 secondary 0.014 | KCC2 bumet counter 0.05 | KCC2 sec2 inactive | HEK293 Tl flux 0.017 | KCC2 retest ouab inconclusive | HEK293 Tl flux2 0.016
CC(C)c1ccc(-c2csc(NC(=O)c3cccs3)c2C(=O)O)cc1	Cl transport mod 20 (no result: Rad51 HR inh) | KCC2 secondary inactive | KCC2 bumet counter 0.045 | KCC2 sec2 0.027 | HEK293 Tl flux 0.021 | KCC2 retest ouab inconclusive | HEK293 Tl flux2 inconclusive
Cc1cccc(C)c1OCCNC(=O)CCC(=O)c1ccccc1	none
CSc1nc(C)cc(Oc2ccc(OCCOc3ccccc3)nn2)n1	Cl transport mod -5.9 | KCC2 secondary inactive | KCC2 bumet counter inactive | KCC2 sec2 inactive | HEK293 Tl flux inactive | KCC2 retest ouab 0.016 | HEK293 Tl flux2 inactive
O=C(Nc1nc(=O)n(C(=O)c2cccc(C(F)(F)F)c2)s1)c1ccccc1	Cl transport mod -4.3 | KCC2 secondary inactive | KCC2 bumet counter inactive | KCC2 sec2 0.024 | HEK293 Tl flux inactive | KCC2 retest ouab 0.016 | HEK293 Tl flux2 inactive
O=C(CNC(=O)c1cnccc1C(F)(F)F)c1cccc(Cl)c1	none
COc1ccccc1OCCOCCOc1c(C)cc(C)cc1Br	Cl transport mod -5.4 (no result: Rad51 HR inh) | KCC2 secondary inactive | KCC2 bumet counter inactive | KCC2 sec2 inactive | HEK293 Tl flux inactive | KCC2 retest ouab inactive | HEK293 Tl flux2 inactive
CNS(=O)(=O)c1cc(NC(=O)CCNC(=O)c2ccco2)ccc1C	none (no result: Rad51 HR inh, Cl transport mod)
Oc1c(C(c2ccccc2Cl)N2CCCC2)ccc2cccnc12 (stereo not drawn)	Cl transport mod 2.9 | KCC2 secondary inactive | KCC2 bumet counter 0.0085 | KCC2 sec2 inactive | HEK293 Tl flux 0.01 | KCC2 retest ouab inactive | HEK293 Tl flux2 0.013
CCN(CC)c1ccc2c(C)c(-c3ccc(N)cc3)c(=O)oc2c1	Cl transport mod -5.1 (no result: Rad51 HR inh) | KCC2 secondary inactive | KCC2 bumet counter 0.011 | KCC2 sec2 inconclusive | HEK293 Tl flux inactive | KCC2 retest ouab 0.016 | HEK293 Tl flux2 inactive
CCc1ccc(Nc2nnc(SCC(=O)NCCN3C(=O)CSC3=O)s2)cc1	Cl transport mod -3.7 | KCC2 secondary inactive | KCC2 bumet counter inactive | KCC2 sec2 inactive | HEK293 Tl flux inactive | KCC2 retest ouab inconclusive | HEK293 Tl flux2 inactive
O=C(COC(=O)/C=C/c1ccc([N+](=O)[O-])cc1)NC(c1ccccc1)c1ccccc1	none
COc1ccccc1CNC(=O)C1CCC(=O)N1C(C)C (stereo not drawn)	none (no result: Rad51 HR inh, Cl transport mod)
Cc1ccc(OCc2n[nH]c(=S)n2-c2ccc(Br)cc2)cc1	none (no result: Rad51 HR inh, Cl transport mod)
S=C(Nc1ccccc1Cl)N(Cc1ccccc1)Cc1ccccn1	none
CCC(C)(C)n1nnnc1C(c1ccccc1F)N1CCN(C(=O)c2ccco2)CC1 (stereo not drawn)	none (no result: Rad51 HR inh, Cl transport mod)
Cc1ccc(C(C)c2c(C)c([N+](=O)[O-])cc(C)c2[N+](=O)[O-])cn1 (stereo not drawn)	none (no result: Rad51 HR inh, Cl transport mod)
COC(=O)c1ccc(NC(=S)NC(=O)c2c(-c3ccccc3)noc2C)cc1	Cl transport mod 17 | KCC2 secondary inactive | KCC2 bumet counter 0.023 | KCC2 sec2 inactive | HEK293 Tl flux inconclusive | KCC2 retest ouab 0.049 | HEK293 Tl flux2 inactive
COc1cccc(-c2nc(CS(=O)(=O)CC(=O)NCc3ccccc3)c(C)o2)c1	Cl transport mod -4.1 (no result: Rad51 HR inh) | KCC2 secondary inactive | KCC2 bumet counter inactive | KCC2 sec2 inactive | HEK293 Tl flux inactive | KCC2 retest ouab inconclusive | HEK293 Tl flux2 inactive
Cc1ccccc1CN1C2=NCCN2c2ccccc21	none
Cc1onc(-c2ccccc2Cl)c1C(=O)NC(=S)NCCc1ccccc1	none (no result: Rad51 HR inh)
COc1ccc2oc(C(=O)OCC(=O)NCc3ccccc3OC)c(C)c2c1	none (no result: Rad51 HR inh, Cl transport mod)
COc1ccc(/C(C)=N/NC(=S)Nc2cc(C)ccc2C)cc1	Cl transport mod 25.3 | KCC2 secondary inactive | KCC2 bumet counter 0.0483 | KCC2 sec2 0.0458 | HEK293 Tl flux 0.0361 | KCC2 retest ouab 0.0408 | HEK293 Tl flux2 0.0376
CCCCOc1ccc(-c2nc(/C=N/c3nccs3)c(O)o2)cc1	none
O=C(O)c1ccc(CNC(=O)c2ccc(C(F)(F)F)cc2)cc1	none
CC(=O)NCCc1ccc(S(=O)(=O)Nc2ccc3c(c2)OCCO3)cc1	none (no result: Rad51 HR inh, Cl transport mod)
CC1(c2ccccc2Cl)NC(=O)N(CC(=O)N2CCN(S(=O)(=O)c3ccccc3)CC2)C1=O (stereo not drawn)	none (no result: Rad51 HR inh, Cl transport mod)
COc1ccccc1Nc1nnc(SCc2cc(=O)n3ccsc3n2)s1	none
O=c1nc(SCc2ccccc2Cl)nc(-c2ccc(Cl)cc2)[nH]1	Cl transport mod 67 | KCC2 secondary inactive | KCC2 bumet counter inactive | KCC2 sec2 inactive | HEK293 Tl flux inconclusive | KCC2 retest ouab inconclusive | HEK293 Tl flux2 inactive
Cc1n[nH]c(C)c1CCCCOc1ccccc1F	none (no result: Rad51 HR inh, Cl transport mod)
Cc1onc(-c2ccccc2Cl)c1C(=O)Nc1ccc(F)c(F)c1	none (no result: Cl transport mod)
COc1ccc(-c2cc(C(F)(F)F)nc(SCC(=O)N3CCOCC3)n2)cc1OC	none
O=C(NCCc1csc(-c2ccccc2)n1)c1cccs1	none (no result: Cl transport mod) | KCC2 secondary inactive | KCC2 bumet counter inactive | KCC2 sec2 0.023 | HEK293 Tl flux inactive | KCC2 retest ouab 0.014 | HEK293 Tl flux2 inactive
